Screens from PubChem.
Compounds with a hit are over-represented: about 2.2% of the library has one in this group of screens.
Ins promoter up = MIN6 insulin promoter up-regulation. AID 1625. z-score at 5 µM. MIN6 insulin promoter-GFP reporter, high-content imaging; stronger effect = higher value. actives 0.3% (n = 190,000);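 active = z-score above 3 at 5 µM with at least 500 cells counted in the well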
RBBP9 inh = blocks human serine hydrolase RBBP9 | inhibition, % at 7.94 µM | O75884 | actives 0.2% (n = 220,000) | recombinant RBBP9, FP-Rh probe fluorescence polarization;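 active = inhibition above the campaign mean of all tested compounds plus 3 SD, cut at about 14% in these data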
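Assay system: recombinant human RBBP9; Reagent: Serine-hydrolase probe FP-Rh, 375 nM pre-mixing; Doses: 7.94 µM single dose, 0.794% DMSO; Incubation: 30 min then 45 min, 25 °C; Detection: fluorescence polarization (mP), excitation 525 nm, emission 598 nm; Evaluation: percent inhibition from mP, scaled between DMSO and no-protein wells.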
Hsp70 activator = transcriptional activators of Hsp70. HeLa Hsp70 promoter luciferase reporter, luminescence; scaled: vehicle 0, proteasome-inhibitor control 100%. activation, % at 10 µM. actives 0.04% (n = 200,000). AID 1203;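 active = activation above the mean across all tested compounds plus 3 SD, cutoff set per campaign, cut at about 5.5% in these data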
INS promoter inh = TRM-6 insulin promoter activity inhibition; actives 0.9% (n = 130,000); TRM-6 cells (human fetal islet line), insulin promoter-eGFP reporter, imaging; reporter expression induced with tamoxifen; inhibition, % at 2 µM;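 active = inhibition above the mean plus 3 SD, with well images judged a real hit on visual review, cut at about 60% in these data, passing the limit was not always enough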
MDM2 E3 inh = inhibitors of human Mdm2 E3 ubiquitin ligase; Q00987; cell-based MDM2 ubiquitination luciferase reporter, 2 h; 0 = plate control, 100 = twice control, blank-subtracted; signal enhancement, % at 5 µM; actives 0.11% (n = 210,000);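 active = signal enhancement of 30% or more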;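 note: luminescence tracks abundance of the self-degrading MDM2-luciferase fusion protein; higher signal means inhibition of MDM2 E3 ligase activity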
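System: stable MDM2–luciferase fusion reporter cells / Input: 2000 cells seeded into each well / Schedule: 4 h settle plus 2 h compound, 37 °C / Compound: single-point 5 µM / Buffer or medium: cells held in DMEM / Benchmarks: control and blank well means / Evaluation: percent signal gain over controls, blank-subtracted / Measured by: luciferase luminescence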
Wee1 degr inh = inhibitors of human Wee1 degradation; P30291; HeLa Luc-Wee1K328M stability, luciferase luminescence; 100% = proteasome inhibitor MG132 effect; reporter increase, % at 5 µM; actives 1.2% (n = 220,000); AID 1321;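 active = activation above the mean of all tested compounds plus 3 SD, set per screening run, cut at about 8.8% in these data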;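 note: cells exposed to compound for 20 h before luminescence read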
Target sequence (P30291 whole entry K328M): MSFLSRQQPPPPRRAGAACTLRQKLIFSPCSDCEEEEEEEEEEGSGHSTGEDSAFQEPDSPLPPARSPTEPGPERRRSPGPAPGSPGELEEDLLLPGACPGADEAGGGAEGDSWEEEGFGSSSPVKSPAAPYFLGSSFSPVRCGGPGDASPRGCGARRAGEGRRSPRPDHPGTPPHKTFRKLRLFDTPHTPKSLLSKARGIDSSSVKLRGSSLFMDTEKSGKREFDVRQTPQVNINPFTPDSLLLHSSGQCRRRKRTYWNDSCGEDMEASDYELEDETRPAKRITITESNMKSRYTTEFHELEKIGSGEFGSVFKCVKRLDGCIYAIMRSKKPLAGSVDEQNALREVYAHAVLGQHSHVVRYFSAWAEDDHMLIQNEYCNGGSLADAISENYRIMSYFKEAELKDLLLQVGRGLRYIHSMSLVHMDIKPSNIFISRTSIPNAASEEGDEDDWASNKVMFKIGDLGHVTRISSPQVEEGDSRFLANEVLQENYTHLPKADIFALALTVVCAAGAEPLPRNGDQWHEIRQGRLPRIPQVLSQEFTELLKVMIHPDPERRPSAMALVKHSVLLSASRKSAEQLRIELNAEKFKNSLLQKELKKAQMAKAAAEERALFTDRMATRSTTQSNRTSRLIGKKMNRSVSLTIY
Large screens that a line does not name were inactive.

CCCC(=O)NCCCc1nc2ccccc2n1C(C)C	none (no result: INS promoter inh)
COc1ccccc1NC(=O)/C=C1\SCC(=O)N1C	Ins promoter up 4.7 (no result: INS promoter inh)
Cc1nc(NC(=O)c2ccc(Br)s2)sc1C(=O)N(C)C	Wee1 degr inh 11
Cc1n[nH]c(C)c1C(=O)CC1(O)C(=O)N(CCc2ccccc2)c2ccc(Cl)cc21 (stereo not given)	Wee1 degr inh 10.0
CCCCCC[n+]1c(-c2ccccc2)csc1Nc1ccccc1	none (no result: INS promoter inh)
COC(=O)CSc1ccc(S(=O)(=O)N2CCOCC2)cc1[N+](=O)[O-]	Wee1 degr inh 9.3 (no result: INS promoter inh)
O=C1CCC(C(=O)N2CCCC(C(=O)c3ccc4c5c(cccc35)CC4)C2)=NN1 (stereo not given)	none (no result: Ins promoter up)
O=C(NN=C1CCCC1)c1n[nH]c2c1CCCC2	none
O=C(N/N=C/c1c(Cl)cccc1Cl)c1n[nH]c2c1CCCC2	Wee1 degr inh 10.0 (no result: Ins promoter up, INS promoter inh)
CCOc1nc(NC(=O)NS(=O)(=O)Oc2cccc(Cl)c2)nc(-c2ccccc2)n1	INS promoter inh 78
CCCCOc1ccc(C(CC(=O)NC)C(=O)O)cc1 (stereo not given)	none
N#CC(c1ccccc1)N(CCCCl)C(=O)c1ccc(Br)cc1 (stereo not given)	none
O=S(=O)(NC1CCCCC1Oc1ccccc1)c1ccccc1 (stereo not given)	none (no result: INS promoter inh)
Cc1nc2c(Cl)cc(Cl)cc2[nH]1	INS promoter inh 73
O=C(Nc1nnc(COc2ccc(F)cc2)s1)c1cccs1	none
Cc1ccc2[nH]c3c(NCc4ccco4)ncnc3c2c1	INS promoter inh 85 (no result: MDM2 E3 inh)
CCOC(=O)CNC(=O)C1CCCc2c1[nH]c1ccc(Cl)cc21 (stereo not given)	Wee1 degr inh 10 (no result: INS promoter inh)
NC(=O)CNC(=O)C1CCCc2c1[nH]c1ccc(Cl)cc21 (stereo not given)	none
COc1ccc(C2/C=C\CN(S(=O)(=O)c3ccc(C)cc3)CC(=O)N2Cc2ccc(F)cc2)cc1 (stereo not given)	none (no result: Ins promoter up, RBBP9 inh, Hsp70 activator, INS promoter inh, Wee1 degr inh)
COC(=O)c1ccccc1NC(=O)c1noc2c1CC(C(C)(C)C)CC2 (stereo not given)	none
C/C(=N\NC(=O)c1cccc(N/N=C(\C)c2ccco2)c1)c1ccco1	INS promoter inh 82
COC(=O)C1=C(C)N=C2SC(C#N)=C(N)N2C1c1ccc(OC)cc1 (stereo not given)	none (no result: INS promoter inh)
Cc1ccccc1-c1nnc(-c2ccc(Cl)cc2)o1	Ins promoter up 3.54
Nc1ccc(-c2nc3nc(N)nc(N)c3nc2-c2ccc(N)cc2)cc1	Ins promoter up 4.9 (no result: Hsp70 activator, INS promoter inh)
Cc1ccc(OCc2nnc(NC(=O)c3ccco3)s2)cc1	none
CN(CCNC(=O)CN1C(=O)CSc2ccc(S(=O)(=O)N3CCCC3)cc21)Cc1ccccc1	Wee1 degr inh 10
N#CC1=C(S)N(c2ccccc2)C(c2ccc(-c3ccccc3Cl)o2)NC1=O (stereo not given)	none
Cc1ccc(OCC(=O)N/N=C/c2cn(C)c3ccccc23)cc1	Wee1 degr inh 9.2 (no result: Hsp70 activator, INS promoter inh)
Cc1ccc(NC(=O)COC(=O)C(CC(C)C)N2C(=O)C3CC=CCC3C2=O)c(C)c1 (stereo not given)	none (no result: INS promoter inh)
COCCNC(=O)c1ccc2ccccc2n1	none (no result: Ins promoter up)
CSc1cccc(NC(=O)COc2cccc3ccccc23)c1	INS promoter inh 73
CCC(CC)C(=O)Nc1nnc(SCC(=O)NC(C)(C)C)s1	none
COC(=O)CC1C(=O)NCCN1C(=S)NC(=O)c1sc2ccccc2c1Cl (stereo not given)	Wee1 degr inh 10
O=C(Nc1ccccc1)c1ccc(S(=O)(=O)N(CCO)CCO)cc1	INS promoter inh 77
CCS(=O)(=O)n1nc(-c2ccc(Cl)cc2)nc1SC	INS promoter inh 72
CCc1ccc(NC(=S)N2CCCCCCC2)cc1	INS promoter inh 79
Cc1c2c(n3c(nc4ccccc43)c1C#N)N(Cc1cccnc1)CC2	none (no result: Ins promoter up, MDM2 E3 inh)
COc1ccc(C2/C=C\CN(S(=O)(=O)c3cccc4cccnc34)CC(=O)N2Cc2ccc(F)cc2)cc1 (stereo not given)	Ins promoter up 7.5 (no result: RBBP9 inh, Hsp70 activator, INS promoter inh, Wee1 degr inh)
CCOC(=O)c1ccccc1NC(=O)C(C)Oc1ccccc1 (stereo not given)	Wee1 degr inh 9.7
CC(C)C(C)(C#N)NC(=O)CSc1nnc(C(F)(F)F)n1C (stereo not given)	Ins promoter up 3
O=C(NCCCn1ccnc1)Nc1ccc(Cl)cc1	INS promoter inh 77
COc1ccc(C(=O)Nc2nc3cc4c(cc3s2)OCCO4)c(OC)c1	none (no result: Hsp70 activator, INS promoter inh)
Cc1ccc(NCC(=O)c2ccc([N+](=O)[O-])cc2)cc1	Wee1 degr inh 9.4
COc1ccccc1C(=O)NNC(=O)c1ccc(NC(=O)C(C)C)cc1	none (no result: INS promoter inh)
COC(=O)N/N=C/c1cccc(OCCSc2ccc(Cl)cc2)c1	none
OC(COc1cccc2ccccc12)CN1CCN(c2ccccc2Cl)CC1 (stereo not given)	Ins promoter up 3.5 (no result: Hsp70 activator, INS promoter inh, MDM2 E3 inh)
O=c1cc(N2CCOCC2)c2ccccc2o1	none
O=C(CSc1ncccn1)NCc1ccc(Cl)cc1	none
COC(=O)c1cc2occc2n1Cc1c(F)cccc1Cl	Ins promoter up 3.1 (no result: INS promoter inh)
O=C(Nc1ccc2c(c1)CCC2)c1cc(S(=O)(=O)N2CCN(c3ccccc3)CC2)ccc1Cl	none
Cc1c(O)ccc(C(=O)COc2ccc(F)cc2)c1O	Wee1 degr inh 10
Cc1c(C(=O)/C=C/N(C)C)nnn1-c1ccc(Cl)c(Cl)c1	none (no result: Hsp70 activator, INS promoter inh)
O=C(/C=C/c1ccc([N+](=O)[O-])cc1)NCc1ccccn1	none
CCNC(=O)c1c(NC(=O)C2COc3ccccc3O2)sc2c1CCCC2 (stereo not given)	none
O=C(CSc1nccc(=O)[nH]1)NCc1ccc(Cl)cc1	Wee1 degr inh 9.3 (no result: INS promoter inh, MDM2 E3 inh)
O=C(Cc1ccccc1)c1nnc(-c2ccccc2)o1	none
COc1ccc(C(=O)NCc2nnc(SCC(=O)Nc3ccc4c(c3)OCO4)o2)cc1	none (no result: Ins promoter up, INS promoter inh)
C=C1C(=O)O[C@@H]2C[C@@H](C)[C@@H]3C=CC(=O)[C@@]3(C)[C@@H](OC(C)=O)[C@H]12	MDM2 E3 inh 35.1 (no result: Ins promoter up, RBBP9 inh, Hsp70 activator, INS promoter inh, Wee1 degr inh)
N#C/C(=C\C1=C(N2CCOCC2)C(=C/c2cccc([N+](=O)[O-])c2)/CC1)C(=O)Nc1ccccc1F	Ins promoter up 3.1
C=CCOC(=O)C1=C(C)NC(SCC(=O)Nc2ccccc2)=C(C#N)C1c1ccco1 (stereo not given)	none
O=C(O)/C=C/C(=O)Nc1ccc2c(c1)C(=O)c1ccccc1C2=O	Wee1 degr inh 9.9 (no result: Hsp70 activator, INS promoter inh)
Cc1nc(Nc2ccc3c(c2)OCCO3)c2oc3ccccc3c2n1	none
O=C(N/N=C/c1ccc(Cl)cc1)C1CC12CCC2 (stereo not given)	none
Cc1ccc(C(=O)Nc2ccc3c(c2)OCO3)o1	none
Cc1ccc(NC(=O)COC(=O)C2(c3ccc(Cl)cc3)CCCC2)cc1	none (no result: MDM2 E3 inh)
COCCCNC(=O)CNC(=S)N(Cc1ccc(F)cc1)C1CCCCC1	Wee1 degr inh 10.3
